System: HEK-293T
Test: Multiplex assay against HEK293T
Assay type: toxicity, cell-based
Conditions: human
Method in brief: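 Four dyes were applied at seeding to live cells: Hoechst33342, BioTracker Green Microtubule Cytoskeleton Dye, MitoTracker Red and Annexin V Alexa Fluor 680. Imaging after compound addition used a CQ1 microscope at 37°C and 5% CO2. CellPathfinder machine-learning gating then sorted cells into Hoechst high-intensity objects or normal cells, normal cells into healthy, pyknosed or fragmented nuclei, and pyknosed cells into mitotic or apoptotic, with tubulin, mitochondrial-mass and membrane-permeability phenotypes given as per cents of healthy-nucleus cells.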

[1] = 12 h, 1 µM, compound concentration 1 uM, replicate 1
[2] = 12 h, 1 µM, compound concentration 1 uM, replicate 2
[3] = 12 h, 10 µM, compound concentration 10 uM, replicate 1
[4] = 12 h, 10 µM, compound concentration 10 uM, replicate 2
[5] = 24 h, 1 µM, compound concentration 1 uM, replicate 1
[6] = 24 h, 1 µM, compound concentration 1 uM, replicate 2
[7] = 24 h, 10 µM, compound concentration 10 uM, replicate 1
[8] = 24 h, 10 µM, compound concentration 10 uM, replicate 2
[9] = 48 h, 1 µM, compound concentration 1 uM, replicate 1
[10] = 48 h, 1 µM, compound concentration 1 uM, replicate 2
[11] = 48 h, 10 µM, compound concentration 10 uM, replicate 1
[12] = 48 h, 10 µM, compound concentration 10 uM, replicate 2

## N#Cc1c(Oc2cccc(OS(=O)(=O)CCCC(F)(F)F)c2)cccc1C(F)(F)F
[1]
  Population Apoptotic (%): 35%
  Population Fragmented Nuclei (%): 4%
  Population Healthy Nuclei (%): 86%
  Population Hoechst High Intensity Objects (%): 5%
  Population Membrane Permeable-Phenotype (%): 0%
  Population Mitochondria Different-Phenotype (%): 46%
  Population Mitotic Cells (%): 65%
  Population Normal (%): 94%
  Population Pyknosed Nuclei (%): 8%
  Population Tubulin-Different-Phenotype (%): 38%
  Total Cell Count: 490
[2]
  Population Apoptotic (%): 63%
  Population Fragmented Nuclei (%): 6%
  Population Healthy Nuclei (%): 75%
  Population Hoechst High Intensity Objects (%): 11%
  Population Mitochondria Different-Phenotype (%): 60%
  Population Mitotic Cells (%): 36%
  Population Normal (%): 88%
  Population Pyknosed Nuclei (%): 17%
  Population Tubulin-Different-Phenotype (%): 28%
  Total Cell Count: 349
[3]
  Population Apoptotic (%): 42%
  Population Fragmented Nuclei (%): 8%
  Population Healthy Nuclei (%): 65%
  Population Hoechst High Intensity Objects (%): 10%
  Population Membrane Permeable-Phenotype (%): 0%
  Population Mitochondria Different-Phenotype (%): 74%
  Population Mitotic Cells (%): 57%
  Population Normal (%): 89%
  Population Pyknosed Nuclei (%): 25%
  Population Tubulin-Different-Phenotype (%): 65%
  Total Cell Count: 290
[4]
  Population Apoptotic (%): 44%
  Population Fragmented Nuclei (%): 6%
  Population Healthy Nuclei (%): 64%
  Population Hoechst High Intensity Objects (%): 40%
  Population Mitochondria Different-Phenotype (%): 81%
  Population Mitotic Cells (%): 55%
  Population Normal (%): 59%
  Population Pyknosed Nuclei (%): 28%
  Population Tubulin-Different-Phenotype (%): 58%
  Total Cell Count: 318
[5]
  Population Apoptotic (%): 28%
  Population Fragmented Nuclei (%): 10%
  Population Healthy Nuclei (%): 77%
  Population Hoechst High Intensity Objects (%): 3%
  Population Membrane Permeable-Phenotype (%): 0%
  Population Mitochondria Different-Phenotype (%): 34%
  Population Mitotic Cells (%): 71%
  Population Normal (%): 96%
  Population Pyknosed Nuclei (%): 12%
  Population Tubulin-Different-Phenotype (%): 26%
  Total Cell Count: 654
[6]
  Population Apoptotic (%): 60%
  Population Fragmented Nuclei (%): 8%
  Population Healthy Nuclei (%): 81%
  Population Hoechst High Intensity Objects (%): 9%
  Population Mitochondria Different-Phenotype (%): 48%
  Population Mitotic Cells (%): 40%
  Population Normal (%): 90%
  Population Pyknosed Nuclei (%): 9%
  Population Tubulin-Different-Phenotype (%): 20%
  Total Cell Count: 412
[7]
  Population Apoptotic (%): 43%
  Population Fragmented Nuclei (%): 9%
  Population Healthy Nuclei (%): 77%
  Population Hoechst High Intensity Objects (%): 13%
  Population Membrane Permeable-Phenotype (%): 0%
  Population Mitochondria Different-Phenotype (%): 66%
  Population Mitotic Cells (%): 56%
  Population Normal (%): 86%
  Population Pyknosed Nuclei (%): 13%
  Population Tubulin-Different-Phenotype (%): 56%
  Total Cell Count: 338
[8]
  Population Apoptotic (%): 45%
  Population Fragmented Nuclei (%): 10%
  Population Healthy Nuclei (%): 61%
  Population Hoechst High Intensity Objects (%): 47%
  Population Mitochondria Different-Phenotype (%): 68%
  Population Mitotic Cells (%): 54%
  Population Normal (%): 52%
  Population Pyknosed Nuclei (%): 27%
  Population Tubulin-Different-Phenotype (%): 41%
  Total Cell Count: 312
[9]
  Population Apoptotic (%): 20%
  Population Fragmented Nuclei (%): 13%
  Population Healthy Nuclei (%): 81%
  Population Hoechst High Intensity Objects (%): 1%
  Population Membrane Permeable-Phenotype (%): 1%
  Population Mitochondria Different-Phenotype (%): 21%
  Population Mitotic Cells (%): 79%
  Population Normal (%): 98%
  Population Pyknosed Nuclei (%): 5%
  Population Tubulin-Different-Phenotype (%): 15%
  Total Cell Count: 986
[10]
  Population Apoptotic (%): 56%
  Population Fragmented Nuclei (%): 12%
  Population Healthy Nuclei (%): 82%
  Population Hoechst High Intensity Objects (%): 5%
  Population Membrane Permeable-Phenotype (%): 0%
  Population Mitochondria Different-Phenotype (%): 23%
  Population Mitotic Cells (%): 43%
  Population Normal (%): 94%
  Population Tubulin-Different-Phenotype (%): 13%
  Total Cell Count: 568
[11]
  Population Apoptotic (%): 44%
  Population Fragmented Nuclei (%): 11%
  Population Healthy Nuclei (%): 78%
  Population Hoechst High Intensity Objects (%): 5%
  Population Membrane Permeable-Phenotype (%): 0%
  Population Mitochondria Different-Phenotype (%): 44%
  Population Mitotic Cells (%): 55%
  Population Normal (%): 94%
  Population Pyknosed Nuclei (%): 10%
  Population Tubulin-Different-Phenotype (%): 29%
  Total Cell Count: 464
[12]
  Population Apoptotic (%): 58%
  Population Healthy Nuclei (%): 69%
  Population Hoechst High Intensity Objects (%): 24%
  Population Mitochondria Different-Phenotype (%): 47%
  Population Mitotic Cells (%): 41%
  Population Normal (%): 75%
  Population Pyknosed Nuclei (%): 18%
  Population Tubulin-Different-Phenotype (%): 23%
  Total Cell Count: 363

— ChEMBL document CHEMBL5058577, “EUbOPEN Chemogenomics Library 2 (Multiplex)” (2022)
